# Measurements collected from several papers.
# Read-out: microbial growth
SMILES,organism,test,system,setting,MIC
C=C[C@@]1(C)C=C2CC[C@@H]3[C@](C)(CCC[C@@]3(C)C(=O)O)[C@H]2CC1,Helicobacter pylori,broth dilution,,,31.2 µg/mL
O=C(O)CN1C(=O)/C(=C/c2ccc(-c3ccc(N(c4ccccc4)c4ccccc4)cc3)cc2)SC1=S,Bacillus cereus,broth dilution,ATCC10876,,7.8 µg/mL
CO/N=C(\C(=O)N[C@@H]1C(=O)N2C(C(=O)O)=C(CSC(=O)c3ccco3)CS[C@H]12)c1csc(N)n1,Salmonella enterica,,,"20 h, pH 7.2",1 µg/mL
O=C1NC(=S)S/C1=C\c1ccc(-c2ccc(N(c3ccccc3)c3ccccc3)cc2)cc1,Bacillus cereus,broth dilution,ATCC10876,,1000 µg/mL
Cc1cc(NS(=O)(=O)c2ccc(N)cc2)no1,Salmonella enterica,,,"20 h, pH 7.2",64 µg/mL
COc1cc(-c2cc(=O)c3c(O)cc(O)cc3o2)ccc1O,Helicobacter pylori,broth dilution,,,3.9 µg/mL
Oc1ccc(-c2nc(-c3ccc(Oc4ccccc4)cc3)no2)cc1,Bacillus cereus,broth dilution,ATCC13061,,2 µg/mL
C[C@@H](O)[C@H]1C(=O)N2C(C(=O)O)=C(S[C@@H]3CN[C@H](C(=O)N(C)C)C3)[C@H](C)[C@H]12,Salmonella enterica,broth dilution,TYPHIMURIUM,clinical isolate,≤ 0.5 µg/mL
O=C(O)c1cn(C2CC2)c2cc(N3CCNCC3)c(F)cc2c1=O,Bacillus cereus,broth dilution,ATCC10876,,0.12 µg/mL
O=C(Nc1ncc([N+](=O)[O-])s1)c1ccncc1,Helicobacter pylori,broth dilution,26695,27 h,16 µM
O=C1NC(=S)N/C1=C\c1ccc(-c2ccc(N(c3ccccc3)c3ccccc3)cc2)c2ccccc12,Bacillus cereus,broth dilution,ATCC10876,,> 1000 µg/mL
CC1(C)S[C@@H]2[C@H](NC(=O)[C@H](N)c3ccccc3)C(=O)N2[C@H]1C(=O)O,Salmonella enterica,,"F98, TYPHIMURIUM","20 h, pH 7",2 µg/mL
O=C(Nc1ncc([N+](=O)[O-])s1)c1cccnc1,Helicobacter pylori,broth dilution,26695,27 h,4 µM
